Measured values pooled from the literature.
Lines come from different studies, so protocols differ.
PRKAA1: 5'-AMP-activated protein kinase catalytic subunit alpha-1 (PRKAA1, Homo sapiens, UniProt Q13131)
G protein-coupled receptor 88: G protein-coupled receptor 88 (Homo sapiens, UniProt Q9GZN0)
Cnr2: Cannabinoid receptor 2 (Cnr2, Mus musculus, UniProt P47936)

| SMILES | target | test | test system | setting | endpoint | value |
| --- | --- | --- | --- | --- | --- | --- |
| Cn1cc(-c2cc(F)cc(N3CCn4c(cc5c4CCCC5)C3=O)c2CO)cc(Nc2ccc(N3CCN(C4COC4)CC3)cn2)c1=O | PRKAA1 | enzyme activity, inhibitor |  | 0.1 µM | inhibition | 0% |
| CCCCOc1ccc([C@@H](CO)C(=O)N[C@H](C)c2ccccc2)cc1 | G protein-coupled receptor 88 | cAMP, agonist, TR-FRET | CHO |  | Emax | 100% |
| Cc1nn(C)cc1-c1nc2c(N3CCN(Cc4ccc(Cl)cc4)CC3)c(Cl)cnc2[nH]1 | PRKAA1 | binding, competition with immobilised ligand |  | 1 µM | remaining binding | 2.4% |
| Nc1ncc(-c2nc(N3CCOCC3)nc(N3CCOCC3)n2)c(C(F)F)n1 | Mitogen-activated protein kinase kinase kinase kinase 5 (MAP4K5, Homo sapiens, UniProt Q9Y4K4) | binding, competition with immobilised ligand |  | 10 µM | remaining binding | 100% |
| CCOC(=O)C(CC)(CCCSCCOCCOCCNc1ccc([N+](=O)[O-])c2nonc12)NC(=O)c1ccc(C2CC2)c(Cc2ccc(F)cc2)n1 (racemic) | Cnr2 | cAMP, agonist |  |  | Emax | 123% |
| Cn1cc(-c2cccc(N3CCc4c(sc5c4CC(C)(C)C5)C3=O)c2CO)cc(Nc2ccncn2)c1=O | Sphingosine kinase 2 (SPHK2, Homo sapiens, UniProt Q9NRA0) | enzyme activity, inhibitor |  | 1 µM | inhibition | -1% |
| CCCCCOc1ccc([C@@H](CO)C(=O)N[C@H](C)c2ccccc2)cc1 | G protein-coupled receptor 88 | cAMP, agonist, TR-FRET | CHO |  | Emax | 103% |
| CC(C)C[C@H](NC(=O)[C@H]1O[C@@H]1C(=O)O)C(=O)NCCCCN=C(N)N | Procathepsin L (CTSL, Homo sapiens, UniProt P07711) | enzyme activity, inhibitor |  | 500 pM | inhibition | 13% |
| CCOC(=O)C(CC)(CCCSCCOCCOCCOCCOCCNC(=O)OC(C)(C)C)NC(=O)c1ccc(C2CC2)c(Cc2ccc(F)cc2)n1 (stereo not drawn) | Cnr2 | cAMP, agonist |  |  | Emax | 84% |
| CC[C@@H](C)COc1ccc([C@@H](CO)C(=O)N[C@H](C)c2ccccc2)cc1 | G protein-coupled receptor 88 | cAMP, agonist, TR-FRET |  |  | Emax | 96% |
| COc1ncccc1-c1cnn2ccc(N3CCN(C(=O)OC(C)C)CC3)nc12 | Platelet-derived growth factor receptor alpha (PDGFRA, Homo sapiens, UniProt P16234) | binding, competition with immobilised ligand |  | 1 µM | remaining binding | 100% |
| CCC[C@H](C)COc1ccc([C@@H](CO)C(=O)N[C@H](C)c2ccccc2)cc1 | G protein-coupled receptor 88 | cAMP, agonist, TR-FRET | CHO |  | Emax | 97% |
| C#Cc1n[nH]c2c(-c3cn([C@@H](C)c4ccccn4)c(=O)[nH]c3=O)cc(F)cc12 | Ephrin type-B receptor 1 (EPHB1, Homo sapiens, UniProt P54762) | enzyme activity, inhibitor |  | 0.1 µM | inhibition | 1.8% |
| CCN1CCN(Cc2ccc(C(=O)Nc3ccc(C)c(Oc4ccc5c(c4)CC(=O)N5)c3)cc2C(F)(F)F)CC1 | Cyclin-dependent kinase 13 (CDK13, Homo sapiens, UniProt Q14004) | binding, competition with immobilised ligand |  | 1 µM | remaining binding | 100% |
| Cc1nc2c(=O)n(C)c(=O)nc-2n(C)n1 | Protein disulfide-isomerase (P4HB, Homo sapiens, UniProt P07237) | thermal stability, DSF |  | 1 µM | ΔTm | -1.43 °C |
